The text below walks through data of ChEMBL document CHEMBL1132403, “Prospective identification of biologically active structures by topomer shape similarity searching” (J Med Chem, 1999).

The test has as its target T1, Type-1 angiotensin II receptor B (Rattus norvegicus) (UniProt P29089).
T1 sequence (whole entry): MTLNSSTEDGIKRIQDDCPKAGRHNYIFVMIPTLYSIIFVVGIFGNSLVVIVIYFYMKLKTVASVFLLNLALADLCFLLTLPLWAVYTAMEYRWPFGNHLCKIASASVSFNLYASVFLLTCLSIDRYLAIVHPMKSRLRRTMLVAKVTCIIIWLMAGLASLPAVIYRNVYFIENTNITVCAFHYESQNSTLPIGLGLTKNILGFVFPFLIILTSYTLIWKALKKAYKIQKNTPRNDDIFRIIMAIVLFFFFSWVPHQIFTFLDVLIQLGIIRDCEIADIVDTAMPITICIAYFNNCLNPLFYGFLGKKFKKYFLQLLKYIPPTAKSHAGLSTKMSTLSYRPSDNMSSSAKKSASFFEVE
Briefly: Percent displacement of [125I]Sar, Ile-Angiotensin II (A II) binding to rat Angiotensin II receptor, type 1. Also on record: concentration or dose not given beside the values. Put shortly:
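Whole-cell competition binding on rat aortic smooth muscle cells expressing rat AT1, seeded 24 h before assay. Radioligand [125I]Sar,Ile-angiotensin II at 0.2 nM in DMEM pH 7.4 with 5 mM MgCl2, 1 mM EDTA and 0.1% BSA. Incubation 2 h at 25 °C with mild shaking. Nonspecific binding defined by 10 μM angiotensin II (final). Cells washed twice with PBS, lysed in 1% Triton X/0.1% BSA, and counted on a γ counter. Assay variability at least ±20%.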
`CN(C)c1cnnc2ncn(Cc3cccc(-c4ccccc4C(=O)O)c3)c12` had a Displacement of 47%. The value for `CCCc1nccn1Cc1ccc(-c2ccccc2C(=O)O)cc1` was 37%; that for `c1ccc(-c2ccc(Cn3c(-c4cscn4)nc4ccccc43)cc2)c(Cc2nnn[nH]2)c1` was 35%. Consider `Clc1nc2ccccc2n1Cc1ccc(-c2ccccc2Cc2nnn[nH]2)cc1`, for which the Displacement came to 31%. The value for `O=C1COc2cccnc2N1Cc1cccc(-c2cccc(Cc3nnn[nH]3)c2)c1` was 21%. The compound `CSc1nc2ccccc2n1Cc1ccc(-c2ccccc2Cc2nnn[nH]2)cc1` showed a Displacement of 38%. Turning to `O=C(O)c1cccc(-c2ccc(Cn3c(C(F)(F)F)nc4ccccc43)cc2)c1`, the Displacement is 33%. For the compound `CCOC(=O)c1cc2ccccc2n1Cc1cccc(-c2ccccc2CC(=O)O)c1`, the Displacement is 30%.

`CC(C)c1nc2ccccc2n1Cc1ccc(-c2ccccc2-c2nn[nH]n2)cc1` registered a Displacement of 69%.

Regarding `O=C(O)c1cccc(-c2ccc(CN3C(=O)C(=O)c4c(Cl)ccc(Cl)c43)cc2)c1`, the Displacement is 31%.
